Source: PubChem BioAssay (several laboratories)
MC4R ag barr: human MC4R agonism via beta-arrestin. hit rate 0.98% among 360,000. U2OS MC4R beta-arrestin complementation, luminescence; percent of melanotan II response, DMSO zero. activation, % at 8.9 µM;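 active = activation above a per-plate cutoff, the mean activation of sample wells on that plate plus 3 SD, cut at about 8% in these data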
Target sequence (P32245 whole entry, looked up): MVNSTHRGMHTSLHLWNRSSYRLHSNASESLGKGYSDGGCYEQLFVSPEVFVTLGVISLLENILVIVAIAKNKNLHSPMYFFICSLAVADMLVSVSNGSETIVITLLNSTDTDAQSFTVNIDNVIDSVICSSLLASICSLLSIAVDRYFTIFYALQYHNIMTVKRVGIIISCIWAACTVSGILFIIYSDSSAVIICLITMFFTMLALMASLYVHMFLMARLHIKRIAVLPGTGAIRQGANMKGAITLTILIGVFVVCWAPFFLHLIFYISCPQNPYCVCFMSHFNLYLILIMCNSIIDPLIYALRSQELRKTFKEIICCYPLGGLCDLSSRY
NR2E3 ag-1: activates human photoreceptor nuclear receptor NR2E3; AID 2300; Q9Y5X4; inhibition of corepressor binding, % at 4.78 µM; hit rate 0.12% among 320,000; GST-NR2E3/biotin-RetCOR TR-FRET, 1536-well;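 active = percent inhibition above the cutoff of mean plus 3 SD of all tested compounds, set per screening campaign, cut at about 20% in these data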
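Test system: GST-NR2E3 and biotin-RetCOR proteins | Quantity: 1.35 nM GST-tagged NR2E3 final | Medium: Tris pH 7.5 | Also added: 7 nM biotin-RetCOR | Dosing: Compound at 4.8 µM, single dose | Timing: 5 h at 4 °C | Detection: Time-resolved FRET | Read-out basis: Percent inhibition | Benchmarks: Biotin wells as high control, 0.6% DMSO wells as low control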
PG9 Ab binder: PG9 antibody binding by small molecule; TR-FRET gp120-PG9 antibody binding; inhibition, % at 6.7 µM; hit rate 0.43% among 360,000; AID 624416; in the data active = inhibition above about 8.5%
NR1D1 modulator: modulators of human Rev-erb alpha DNA binding | Rev-erbα–FITC-DNA binding, fluorescence polarization, 90 min | activity, % at 10 µM | hit rate 0.79% among 370,000 | P20393;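 active = activity above about 14%, limit read from the data; passing the limit was not always enough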
NR2E3 ag-2: agonists of human NR2E3 nuclear receptor; Q9Y5X4; CHO-S Gal4-NCOR/VP16-NR2E3 two-hybrid, luciferase; inhibition of corepressor binding, % at 3.98 µM; hit rate 0.35% among 360,000; AID 602229;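 active = inhibition above the mean of all tested compounds plus 3 SD, cut at about 70% in these data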;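 also: higher means lower luciferase signal from less NR2E3 corepressor binding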
MC4R antagonist: blocks human MC4R cAMP signaling; P32245; MC4R-expressing cells, MTII-stimulated cAMP, LANCE TR-FRET; inhibition, % at 6.5 µM; hit rate 0.48% among 360,000;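 active = inhibition above its plate's cutoff, the mean of tested wells on that plate plus 3 SD, cut at about 29% in these data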
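Test system: U2OS cells stably expressing human melanocortin 4 receptor (MC4R); also added: Melanotan II challenge; compound: 6.5 µM single dose; timing: 30-min compound preincubation, 1-h Melanotan II challenge, 1-h detection, room temperature; signal: Eu-cAMP/anti-cAMP TR-FRET, emission 671 nm; repeats: one well per compound, no replicates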
NR2E3 ag conf: confirmation of human NR2E3 agonists; CHO-S mammalian two-hybrid NR2E3-NCOR, luciferase luminescence; shares compounds with NR2E3 ag-2; inhibition, % at 3.98 µM; hit rate 51% among 2,300; AID 624378;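 active = average inhibition above a cutoff equal to the mean inhibition of all tested compounds plus one SD, cut at about 70% in these data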
GAL4-VP16 luc: GAL4-VP16 reporter inhibition in NR2E3 agonist counterscreen. shares compounds with NR2E3 ag-2. CHO-S GAL4-VP16 luciferase reporter, luminescence. inhibition, % at 3.98 µM. hit rate 29% among 2,300;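 active = mean inhibition above a cutoff equal to the average over all tested compounds plus one standard deviation, cut at about 70% in these data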;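 also: luciferase from a UAS reporter driven by GAL4-VP16 transactivation; higher means less reporter light so more repression of VP16 activity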
Hits are given with their value; i = inactive; nt = no result given. The list is not random: actives were taken first. Their share in the collection is about 2.7%.

SMILES	MC4R ag barr	NR2E3 ag-1	PG9 Ab binder	NR1D1 modulator	NR2E3 ag-2	MC4R antagonist	NR2E3 ag conf	GAL4-VP16 luc
O=C(OCc1c(Cl)cccc1Cl)c1cnccn1	i	i	i	i	i	i	nt	nt
Cc1ccccc1C(=O)Oc1cccc(Nc2ncnc3ccccc23)c1	i	i	i	i	72	i	i	i
COc1cccc(CN(C)C(=O)c2cccc(S(=O)(=O)N3CCN(Cc4ccccc4)CC3)c2)c1OC	i	nt	i	i	i	i	i	i
CCc1ccc(CNC(=O)CCCn2c(=O)c3cccn3c3cccnc32)cc1	i	i	i	i	i	i	nt	nt
COCCN(Cc1cc2cc3c(cc2n2nnnc12)OCO3)C(=O)c1ccccc1F	i	i	i	i	i	i	nt	nt
CC(C)c1nc(SCC(=O)N2CCCc3ccccc32)c2c(=O)n(C)c(=O)n(C)c2n1	i	i	i	i	i	i	nt	nt
COc1cccc2cc(C(=O)N3CC(C)OC(C)C3)c(=O)oc12 (centres undefined)	i	i	i	i	i	i	nt	nt
CC(=NNC(=S)N1CCN(c2ccccn2)CC1)c1nccs1	i	nt	nt	nt	90	i	i	i
c1cc2c(cc1-c1cnc3n1CCC3)OCCO2	i	i	i	i	i	i	i	i
Cc1ccc(-c2c(C)n([O-])c3c([n+]2=O)CCCCC3)cc1	i	i	i	i	i	i	nt	nt
CC[C@@H](C(=O)[C@@H](C)[C@@H](O)[C@H](C)[C@@H]1O[C@@H]([C@@H](CC)C(=O)O)CC[C@@H]1C)[C@H]1O[C@]2(C=C[C@@H](O)[C@]3(CC[C@@](C)([C@H]4CC[C@](O)(CC)[C@H](C)O4)O3)O2)[C@H](C)C[C@@H]1C	36	nt	i	i	102	i	100	84
C[C@@H]1[C@@H](O)C[C@]2(C[C@@H](O)c3ccccc3O2)O[C@H]1c1ccccc1	nt	nt	nt	i	nt	nt	nt	nt
CN(CC(=O)Nc1ccc(Cl)c(C(F)(F)F)c1)C(=O)c1ccc(N2CCOCC2)c([N+](=O)[O-])c1	i	i	i	i	i	i	i	i
COc1cccc(OCC(O)CN2CCC(CN3C(=O)c4cccc5cccc(c45)C3=O)CC2)c1 (centres undefined)	i	i	i	i	i	i	nt	nt
COc1ccc2c(c1)[nH]c1c(N3CCN(Cc4ccc5c(c4)OCO5)CC3)ncnc12	i	i	i	i	92	i	97	86
CC1=C/C(=N\NC(=S)Nc2cccnc2)CC(C)(C)C1	i	nt	i	i	80	i	i	i
CCN(CC)CCNC(=O)C(=O)Nc1cc2c3c(c1)CCC(=O)N3CCC2	i	i	i	i	75	i	i	i
COc1cccc(NC(=O)c2cc(C(=O)Nc3cccc(OC)c3)n(C)n2)c1	i	i	i	i	i	i	nt	nt
COc1cccc(CN(C)C(=O)c2cccc(S(=O)(=O)N3CCN(c4ccc(F)cc4)CC3)c2)c1OC	i	i	i	i	i	i	79.4	i
CCC(C)(C)c1ccc(Oc2ccc(N)cc2)cc1	i	nt	i	i	i	i	i	i
Cc1cccc2[nH]c3c(=O)n(CCN4CCNCC4)cnc3c12	i	i	i	i	i	i	nt	nt
C/C(=N\NC(=O)CNc1cccc(C(F)(F)F)c1)c1cccc(Br)c1	i	i	i	i	i	i	nt	nt
Cc1nnsc1C(=O)NC1CCCc2c1cnn2-c1ccc(C(C)(C)C)cc1 (centres undefined)	i	i	i	i	93	i	78	75
COc1ccccc1C1=Nn2c(nnc2C2CCCCC2)SC1	i	i	i	i	i	i	nt	nt
CC[C@@]1(O)C(=O)OCc2c1cc1n(c2=O)Cc2cc3c(N)cccc3nc2-1	i	i	i	i	82	i	88	i
SMILES	MC4R ag barr	NR2E3 ag-1	PG9 Ab binder	NR1D1 modulator	NR2E3 ag-2	MC4R antagonist	NR2E3 ag conf	GAL4-VP16 luc
CCOC(=O)[C@]12CCC=C1N(CCC1=CCCCC1)C(=O)[C@H](CC(=O)NCCC(C)C)C2	nt	nt	i	i	i	nt	nt	nt
CCC1Sc2ccc(S(=O)(=O)Nc3ccc(OC)cc3)cc2NC1=O (centres undefined)	i	i	i	i	i	i	i	i
O=C(OCC(=O)N1CCCCCC1)c1ccc(S(=O)(=O)N2CCOCC2)cc1	i	i	i	i	i	i	nt	nt
O=c1c2ccc(F)cc2sn1-c1ccccc1	i	nt	i	i	i	i	nt	nt
O=C(Nc1ccc(OC(F)(F)F)cc1)C1CCCN(S(=O)(=O)c2cccnc2)C1 (centres undefined)	i	i	i	i	i	i	i	i
CC1CCCCC1NC(=O)CC1Oc2ccccc2NC1=O (centres undefined)	i	i	i	i	i	i	nt	nt
CN(Cc1nccn1C)C(=O)c1cc(COc2ccc3ncccc3c2)on1	i	i	i	i	i	i	nt	nt
Cc1ccc2c(c1)c(N=NC(N)=S)c(O)n2Cc1ccccc1	i	i	i	i	i	i	nt	nt
BrC(=C\c1ccccc1)/C=N/n1cnnc1	i	nt	i	i	i	i	i	i
CCOc1ccc(S(=O)(=O)NCc2cccs2)cc1C(C)C	i	nt	i	i	i	i	nt	nt
CCN(Cc1cccc(OC)c1)CC1CCCN(CCc2cccc(OC)c2)C1 (centres undefined)	i	i	i	i	i	i	nt	nt
Cc1ccc(OCc2cc(C(=O)N3CCC(Oc4cccnc4)CC3)no2)cc1C	i	i	i	i	97	i	91	i
CC(C)n1c(N2CCN(CC(=O)Nc3ccc4c(c3)OCCO4)CC2)nc2ccccc21	i	i	i	i	i	i	nt	nt
COCc1ccc(C(=O)NC2CCCc3c2cnn3-c2cc(C)cc(C)c2)s1 (centres undefined)	i	nt	i	i	i	i	i	i
CCc1nc(N)c(C#N)c(-c2ccco2)c1C	i	i	i	i	i	i	nt	nt
S=c1[nH]cnc2scc(-c3ccc(Cl)cc3)c12	i	i	i	i	i	i	i	i
Cc1cc(C)c(NC(=O)CNC(=O)c2ccccc2OCc2c(C)noc2C)c(C)c1	i	i	i	i	i	i	nt	nt
Cc1cc(/C=N/n2cnnc2)c(C)n1-c1ccc(OCc2ccc(F)cc2)cc1	i	i	i	i	i	i	96	85
Cc1noc(C)c1COC(=O)c1cccc(S(=O)(=O)N2CCCCCC2)c1	i	i	i	i	i	i	i	i
Cc1nn(C(C)(C)C)c(C)c1/C=N/OC(=O)Nc1ccc(Cl)c(Cl)c1	i	i	i	i	92	i	i	96
